Measured values from article PMC3338355 (Biochemistry, 2011).
Non-standard residues stand in square brackets, D forms with d. No end group written: not given here. pS = N[C@@H](COP(=O)(O)O)C(=O)O

Key:
[1] = system: dullard; settings: dullard-catalyzed hydrolysis of generic substrate; cited from earlier work
[2] = target: T1, Dullard 46–244 (Homo sapiens, UniProt O95476); test: Biomol Green phosphate reagent; type: biochemical; settings: values in parentheses, 25 °C
T1 sequence (O95476 46-244): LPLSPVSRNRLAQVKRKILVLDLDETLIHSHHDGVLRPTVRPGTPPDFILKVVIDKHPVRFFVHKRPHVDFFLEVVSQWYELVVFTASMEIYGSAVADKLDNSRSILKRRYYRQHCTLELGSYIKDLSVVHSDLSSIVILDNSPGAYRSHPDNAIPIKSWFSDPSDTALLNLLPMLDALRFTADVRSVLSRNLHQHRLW
Outline: (§1)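 Dullard residues 46–244 expressed in E. coli and purified to >95% by SDS/PAGE. Substrates were Pro/Thr/Ser-containing phosphoserine nonapeptides representing lipin1 phosphorylation sites. Dephosphorylation was followed as phosphate release under steady-state conditions to derive kcat/Km. The MESG-coupled assay and the molybdate green assay were used as independent read-outs.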

[3] = target: T1, Dullard 46–244; test: MESG-coupled phosphatase assay; type: biochemical; settings: MESG-coupled phosphatase assay (EnzChek E-6646), 25°C
Outline: as §1

Molecule: O=[N+]([O-])c1ccc(OP(=O)(O)O)cc1 [pNPP, p-nitrophenyl phosphate]
- Km [1]: 18000 µM
- kcat [1]: 1 s⁻¹
- kcat/Km [1]: 56 M⁻¹ s⁻¹

Molecule: DNMNT[pS]EDE [S176]
- kcat [2]: > 0.5 s⁻¹

Molecule: PIL[pS]EGASR [S110]
- kcat/Km [3]: 650 M⁻¹ s⁻¹
- Km [2]: 700 µM
- kcat [2]: 0.28 ± 0.02 s⁻¹
- kcat/Km [2]: 400 M⁻¹ s⁻¹

Molecule: SGSRP[pS]TP [S248]
- kcat/Km [3]: 750 M⁻¹ s⁻¹
- Km [2]: 700 µM
- kcat [2]: 0.01 ± 0.002 s⁻¹
- kcat/Km [2]: 14 M⁻¹ s⁻¹
